Columns and labels:
[1] = Drug uptake in baboon anterior cingulate at 5 mCi, iv measured during 90 mins; assay type: ADME, organism-based; settings: papio anubis, in vivo, 1.5 h
Summary of the method: (§1)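 Fasted baboon immobilized with ketamine (10 mg/kg, im), then anesthetized with 1.5–2.0% isoflurane by endotracheal tube and kept at 37 °C. A 10 min transmission scan preceded tracer. Tracer given as 5 ± 1 mCi iv bolus (S.A. 2300 ± 250 Ci/mmol). Emission collected 90 min in 3-D mode on HR+ PET. Arterial samples (30 over 90 min) gave the input function.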

[2] = Fraction unbound in baboon plasma by HPLC; assay type: ADME, cell-free; settings: papio anubis
[3] = Metabolic stability in baboon plasma assessed as unchanged radioligand at 2 mins by HPLC; assay type: ADME, cell-free; settings: papio anubis, read-out: Stability
Summary of the method: (§2)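 Arterial blood sampled at 2, 6, 12, 30, 60 and 90 min post-injection and spun; 0.5 ml plasma mixed with 0.7 ml acetonitrile, vortexed, centrifuged 14,000 rpm 4 min. Supernatant run on reverse-phase ODS HPLC (acetonitrile/0.1 M ammonium formate 35:65, 2 ml/min) with radioactivity detection. Parent percentage corrected for background and decay; QC tracer sample injected at start and end.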

[4] = Metabolic stability in baboon plasma assessed as unchanged radioligand at 12 mins by HPLC; assay type: ADME, cell-free; settings: papio anubis, read-out: Stability; summary of the method: as §2
[5] = Drug uptake in baboon pareital cortex at 5 mCi, iv measured during 90 mins; assay type: ADME, organism-based; settings: papio anubis, in vivo, 1.5 h; summary of the method: as §1
[6] = Drug uptake in baboon temporal cortex at 5 mCi, iv measured during 90 mins; assay type: ADME, organism-based; settings: papio anubis, in vivo, 1.5 h; summary of the method: as §1
[7] = Fraction unbound in human plasma by HPLC; assay type: ADME, cell-free
[8] = Drug uptake in baboon striatum at 5 mCi, iv measured during 90 mins; assay type: ADME, organism-based; settings: papio anubis, in vivo, 1.5 h; summary of the method: as §1
[9] = Drug uptake in baboon prefrontal cortex at 5 mCi, iv measured during 90 mins; assay type: ADME, organism-based; settings: papio anubis, in vivo, 1.5 h; summary of the method: as §1
[10] = Drug uptake in baboon parahippocampal gyrus at 5 mCi, iv measured during 90 mins; assay type: ADME, organism-based; settings: papio anubis, in vivo, 1.5 h; summary of the method: as §1
[11] = Drug uptake in baboon cerebellum at 5 mCi, iv measured during 90 mins; assay type: ADME, organism-based; settings: papio anubis, in vivo, 1.5 h; summary of the method: as §1
[12] = Metabolic stability in baboon plasma assessed as unchanged radioligand at 60 mins by HPLC; assay type: ADME, cell-free; settings: papio anubis, read-out: Stability; summary of the method: as §2
[13] = Metabolic stability in baboon plasma assessed as unchanged radioligand at 30 mins by HPLC; assay type: ADME, cell-free; settings: papio anubis, read-out: Stability; summary of the method: as §2
[14] = Drug uptake in baboon amygdala at 5 mCi, iv measured during 90 mins; assay type: ADME, organism-based; settings: papio anubis, in vivo, 1.5 h; summary of the method: as §1
[15] = Metabolic stability in baboon plasma assessed as unchanged radioligand at 90 mins by HPLC; assay type: ADME, cell-free; settings: papio anubis, read-out: Stability; summary of the method: as §2
[16] = Drug uptake in baboon hippocampus at 5 mCi, iv measured during 90 mins; assay type: ADME, organism-based; settings: papio anubis, in vivo, 1.5 h; summary of the method: as §1
[17] = Metabolic stability in baboon plasma assessed as unchanged radioligand at 4 mins by HPLC; assay type: ADME, cell-free; settings: papio anubis, read-out: Stability

Compound: COc1ccc(S(=O)(=O)Nc2cc(Cl)cc(Cl)c2O[11CH3])cc1N1CCNCC1
- Drug uptake [1]: Not Active
- fraction unbound [2]: 0.05
- remaining at 2 min [3]: 99%
- remaining at 0.2 h [4]: 71%
- Drug uptake [5]: Active
- Drug uptake [6]: Active
- fraction unbound [7]: 0.01
- Drug uptake [8]: Not Active
- Drug uptake [9]: Not Active
- Drug uptake [10]: Active
- Drug uptake [11]: Not Active
- remaining at 1 h [12]: 32%
- remaining at 0.5 h [13]: 45%
- Drug uptake [14]: Active
- remaining at 1.5 h [15]: 27%
- Drug uptake [16]: Active
- remaining at 4 min [17]: 94%

Reference: ChEMBL document CHEMBL1821588, “Synthesis and in vivo evaluation of [O-methyl-11C] N-[3,5-dichloro-2-(methoxy)phenyl]-4-(methoxy)-3-(1-piperazinyl)benzenesulfonamide as an imaging probe for 5-HT6 receptors” (Bioorg Med Chem, 2011)
